Measured values from the array DNA melting data of Ke et al. (doi:10.1101/2024.01.08.574731).

Tests used:
[1] = folding enthalpy; higher = less favourable; fluorescence melt of hairpins on a sequencing array, two-state fit; conditions: sodium 0.088 M
Method in brief: (§1)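 Library hairpins on a sequenced MiSeq flow cell carried annealed Cy3 and quencher oligos, and their Cy3 fluorescence was imaged in 50 mM Na-HEPES pH 8.0 with 25 mM NaCl, in 2.5 °C steps up to 60 °C. Signals were normalised to Cy3 before quenching and to control constructs. Melting temperature and folding enthalpy were obtained from bootstrapped two-state fits, combined by inverse-variance weighting across four replicates, and the fitted temperatures were then raised by 9.35 °C to match UV melts.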

[2] = melting temperature; fluorescence melt of hairpins on a sequencing array, two-state fit, raised by 9.35 °C to match UV melts; conditions: sodium 0.088 M
Method in brief: as §1

Sequence | folding enthalpy [1] [kcal/mol] | Tm [2] [°C]
GCTGCAGGAAACTGCAAC (.(((((....))))).) | -13.5 | 40.9
GTGTACGAAAGTAAGCAC ((((((....)))..))) | -21.3 | 33.4
GATCGGGGAACCGATC ((((((....)))))) | -34.1 | 65.3
GGGACAGAAATGTCCC ((((((....)))))) | -29.3 | 64.1
GAGCTCGGAAACAAGCTC (((((.(....).))))) | -30 | 43
GCCCGCGAAAGCGTAGGC ((((((....)))..))) | -22.3 | 62.4
GATCGGAACGCCGATC ((((((....)))))) | -41.2 | 54.7
GCAACCGAAAGGTGCTGC ((((((....)))..))) | -23.5 | 57.1
GATCCGAGCGCGGATC ((((((....)))))) | -42.4 | 58.8
GACTAACGAAAGTTGGTC (((.(((....))).))) | -40.4 | 51.3
GTCAGCACGAAAGTGGAC (((..(((....)))))) | -18 | 37.6
GCCGCGCGAAAGCCCTGC ((.(.((....)).).)) | -12.1 | 28.6
GATCCGGTCGCGGATC ((((((....)))))) | -36.7 | 60.2
GCATGGCGAAAGCATTGC (((..((....))..))) | -20 | 49.6
GTATATGCGAAAGCATAC (((..(((....)))))) | -8.89 | 32.1
GCTGGAGGAAACTCCAAC (.(((((....))))).) | -15.6 | 38
GTGCGCGAAAGCGTCCAC ((((((....)))..))) | -9.9 | 36.4
GATCAGGTAACTGATC ((((((....)))))) | -39.9 | 57.1
GCTCGGGCGAAAGCCAGC (((..(((....)))))) | -8.16 | 52
GTGTCGGGAAACTGACAC (((((.(....).))))) | -41.6 | 55
GGACTGGGAAACTGGTCC ((((..(....)..)))) | -25 | 45.5
GTAGATACGAAAGTATAC (((..(((....)))))) | -11.6 | 25.4
GCGTGGCGAAAGCCTGGC ((..(((....)))..)) | -17.4 | 52.4

Sequence | folding enthalpy [1] [kcal/mol] | Tm [2] [°C]
GGGATTCGAAAGAAGCCC (((.(((....))).))) | -34.7 | 63.5
GATCGACCGTTCGATC ((((((....)))))) | -46 | 50.7
GCACATGGAAACATGCGC ((.((((....)))).)) | -48.8 | 49.9
GATCGACTCTTCGATC ((((((....)))))) | -39.5 | 52.7
GATCTGCCTGCAGATC ((((((....)))))) | -43.3 | 62.6
GATCAAAAAATTGATC ((((((....)))))) | -17.5 | 32.4
GGTCTCGAAAGAGGACC ((((((....))).))) | -28.3 | 49.5
GGGGTCGAAAGACCGCCC ((((((....)))..))) | -11.3 | 52.7
GCGTGCGGAAACGCATGC ((.((((....)))).)) | -31 | 67.4
GGTTGCGAAAGCACCACC ((((((....)))..))) | -11.6 | 45.1
GATCCCCGCGGGATC ((((((...)))))) | -34.5 | 65.9
GGCTTGGGAAACCGAGTC (.((.((....)).)).) | -27.4 | 41.5
GCGAGAGATCGC ((((....)))) | -17.5 | 50.3
GTGAGTGGAAACGTTCAC ((((..(....)..)))) | -11.2 | 28.4
GTAACCGAAAGGTTGTAC ((((((....)))..))) | -10.4 | 33.4
GGGTCGGGAAACTGACCC (((((.(....).))))) | -51.9 | 57.5
GAGCATGGAAACATGCCC (.(((((....))))).) | -12.8 | 44
GTCGTAGCGAAAGCTGAC (((..(((....)))))) | -19.6 | 46.3
GGTCGTCGAAAGACAACC (((.(((....))).))) | -26.1 | 48.9
GCGCCTACGAAAGTACGC (((..(((....)))))) | -27.8 | 42
GATCGAGCTTTCGATC ((((((....)))))) | -35.1 | 52.6
GCCTCCGGAAACGGAAGC ((.((((....)))).)) | -22.7 | 45.9
GTATTCGAAAGAAATAC ((((((....))).))) | -14.9 | 34

Sequence | folding enthalpy [1] [kcal/mol] | Tm [2] [°C]
GCGGAGCGAAAGCTATGC ((..(((....)))..)) | -16.5 | 44.5
CGAGTCGGAAACGATCG (((.(((....)))))) | -27.4 | 40.8
GATCACAATGGTGATC ((((((....)))))) | -35.1 | 55.3
GCCGGGGGAAACCCCGAC (.(((((....))))).) | -13.2 | 51.8
GTTACAGGAAACTGCAAC (((.(((....))).))) | -23.4 | 35.8
GTAAGCGAAAGCTACTAC ((((((....)))..))) | -14.1 | 47.5
TCGTAGAAATACGA (((((....))))) | -11.6 | 41.3
GCGCTTGGAAACGAGTGC ((.((.(....).)).)) | -32.8 | 46.1
GTGGTTGGAAACGACCAC (((((.(....).))))) | -41 | 54.7
GGTTGCGAAAGCATCACC ((((((....)))..))) | -13 | 36.2
GCTTAGGGAAACCTGAGC (((.(((....))).))) | -32.8 | 46.7
GTGCACGAAAGTGCCCAC ((((((....)))..))) | -7.58 | 40.7
GATCCTTTGGAGGATC ((((((....)))))) | -39.5 | 53.3
GATCTGTAGGCAGATC ((((((....)))))) | -45 | 51.9
GAGGGCGAAAGCCTCCTC ((((((....)))..))) | -9.66 | 40.5
GGTAGTGGAAACGTTACC ((((..(....)..)))) | -17.1 | 34.5
GCGATTTGTCGC ((((....)))) | -23.5 | 54
GATCCTCCACAGGATC ((((((....)))))) | -36 | 50.8
CGAACGGAAACGTGTTCG ((((((....)))..))) | -26.7 | 42.6
GATCGGAACCCGATC ((((((...)))))) | -44 | 54
GCTCGCGAAAGCGGAAGC ((((((....)))..))) | -16.3 | 53.2
GGCGATGGAAACACCGCC ((((.((....)).)))) | -51.7 | 54
GGCCTTCGAAAGAACGCC (((.(((....))).))) | -30.7 | 44.4

Sequence | folding enthalpy [1] [kcal/mol] | Tm [2] [°C]
GACATAGGAAACTACGTC (((.(((....))).))) | -15.1 | 30
TCCTTGAAAAAGGA (((((....))))) | -11.1 | 35.1
GCGTCCGAAAGGATCGC ((((((....))).))) | -37.8 | 59.5
GCGGGAAGCCGC ((((....)))) | -18.4 | 61.6
GCATTCGGAAACAAATGC (((((.(....).))))) | -28.9 | 38
GCGACCGAAAGGTCTCGC ((((((....)))..))) | -14.6 | 50.2
GTCATCGAAAGATTCGAC ((((((....)))..))) | -12.3 | 25.8
GTGTACGGAAACGTATAC ((.((((....)))).)) | -29.1 | 46.6
GCCGTACGAAAGTAAGGC (((.(((....))).))) | -36.6 | 60.1
GTCAGCGAAAGCTGAGAC ((((((....)))..))) | -8.85 | 49
GCTTACGAAAGTATCAGC ((((((....)))..))) | -14.2 | 33.1
GCTAAGAAATTAGC (((((....))))) | -16.8 | 39.5
GATCTCCCACGAGATC ((((((....)))))) | -40.3 | 50.5
GATCAGAGGCTGATC ((((((...)))))) | -32.9 | 48.7
GATCAGCCACTGATC ((((((...)))))) | -32 | 48.6
GGTTCAGAAATGAACC ((((((....)))))) | -38.8 | 54.6
GGGCGGCGAAAGCCACCC (((.(((....))).))) | -26.3 | 67.3
GAGGACGAAAGTCAGCTC ((((((....)))..))) | -15 | 42
GCGCCTGGAAACGGGTGC ((.((.(....).)).)) | -46.3 | 52.3
GACGGCGAAAGCCTGGTC ((((((....)))..))) | -15.1 | 49.9
GCGTTGCGAAAGCATCGC (((.(((....))).))) | -55.8 | 61.3
GACTCAGGAAACCGAGTC (((((.(....).))))) | -29.8 | 46.2
GTCCGGGGAAACCCGAAC ((.((((....)))).)) | -18.5 | 44.2
